Reference: ChEMBL document CHEMBL4706527, “Identification of novel quinoline analogues bearing thiazolidinones as potent kinase inhibitors for the treatment of colorectal cancer” (Eur J Med Chem, 2020)
Calls of active or inactive are those of the source. The calls are words filed in the database; no cut-off is given here.

Legend:
HT-29 [1] = experiment: cells; details: Homo sapiens
[2] = biological target: Proto-oncogene tyrosine-protein kinase Src (Homo sapiens, UniProt P12931); experiment: Inhibition of c-Src (unknown origin) using FAM-labelled peptide and ATP incubated for 10 mins by mobility shift assay
HT-29 [3] = experiment: Cell cycle arrest in human HT-29 cells assessed as accumulation in G2/M phase at 0.3 ug/ml incubated for 48 hrs by propidium iodide base flow cytometry analysis (reference value: 2.4%); format: functional; details: dose 0.3 µg/ml
[4] = biological target: Insulin-like growth factor 1 receptor (Homo sapiens, UniProt P08069); experiment: Inhibition of IGF1R (unknown origin) by mobility shift assay
[5] = biological target: T1, Hepatocyte growth factor receptor (Homo sapiens, UniProt P08581); experiment: Inhibition of c-Met (unknown origin) using FAM-labelled peptide and ATP incubated for 10 mins by mobility shift assay relative to control
HT-29 [6] = experiment: Cell cycle arrest in human HT-29 cells assessed as accumulation in S phase at 3 ug/ml incubated for 48 hrs by propidium iodide base flow cytometry analysis (reference value: 22.4%); format: functional; details: dose 3 µg/ml
HT-29 [7] = experiment: Cell cycle arrest in human HT-29 cells assessed as accumulation in S phase at 1 ug/ml incubated for 48 hrs by propidium iodide base flow cytometry analysis (reference value: 22.4%); format: functional; details: dose 1 µg/ml
[8] = biological target: T1, Hepatocyte growth factor receptor; experiment: Inhibition of c-Met (unknown origin) using FAM-labelled peptide and ATP incubated for 10 mins by mobility shift assay
HT-29 [9] = experiment: Cell cycle arrest in human HT-29 cells assessed as accumulation in S phase at 0.3 ug/ml incubated for 48 hrs by propidium iodide base flow cytometry analysis (reference value: 22.4%); format: functional; details: dose 0.3 µg/ml
HT-29 [10] = experiment: Cytotoxicity against human HT-29 cells assessed as reduction in cell viability at 5 ug/mL by MTT assay; format: functional, cell-based; details: dose 5.0 µg/ml
[11] = biological target: T2, Tyrosine-protein kinase receptor UFO (Homo sapiens, UniProt P30530); experiment: Inhibition of AXL (unknown origin) using FAM-labelled peptide and ATP incubated for 10 mins by mobility shift assay
T2 sequence (P30530 whole entry): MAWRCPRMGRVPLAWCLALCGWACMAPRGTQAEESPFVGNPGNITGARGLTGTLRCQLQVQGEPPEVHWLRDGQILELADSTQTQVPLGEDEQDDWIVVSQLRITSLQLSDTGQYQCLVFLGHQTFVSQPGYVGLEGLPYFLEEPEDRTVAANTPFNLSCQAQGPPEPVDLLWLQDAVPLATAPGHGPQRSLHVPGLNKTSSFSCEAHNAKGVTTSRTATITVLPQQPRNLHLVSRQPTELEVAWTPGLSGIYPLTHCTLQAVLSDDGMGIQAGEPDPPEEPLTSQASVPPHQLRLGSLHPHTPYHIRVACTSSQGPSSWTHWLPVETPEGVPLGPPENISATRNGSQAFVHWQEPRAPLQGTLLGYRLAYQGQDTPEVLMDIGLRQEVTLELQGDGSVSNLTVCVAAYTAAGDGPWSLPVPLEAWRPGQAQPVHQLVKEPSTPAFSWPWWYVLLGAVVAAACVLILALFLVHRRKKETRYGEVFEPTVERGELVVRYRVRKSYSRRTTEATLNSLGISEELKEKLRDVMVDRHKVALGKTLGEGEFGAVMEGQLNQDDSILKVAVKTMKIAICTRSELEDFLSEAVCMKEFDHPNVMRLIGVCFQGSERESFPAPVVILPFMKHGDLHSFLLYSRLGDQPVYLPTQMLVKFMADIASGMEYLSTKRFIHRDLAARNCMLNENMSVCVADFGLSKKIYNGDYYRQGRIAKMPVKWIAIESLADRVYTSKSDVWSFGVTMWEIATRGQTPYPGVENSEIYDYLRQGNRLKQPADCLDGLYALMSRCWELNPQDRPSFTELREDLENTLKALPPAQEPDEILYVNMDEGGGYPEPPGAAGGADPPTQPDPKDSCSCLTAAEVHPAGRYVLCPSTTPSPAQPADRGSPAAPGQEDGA

[12] = biological target: Serine/threonine-protein kinase B-raf (Homo sapiens, UniProt P15056); experiment: Inhibition of B-Raf (unknown origin) by mobility shift assay
HT-29 [13] = experiment: Cell cycle arrest in human HT-29 cells assessed as accumulation in G0/G1 phase at 3 ug/ml incubated for 48 hrs by propidium iodide base flow cytometry analysis (reference value: 71.6%); format: functional; details: dose 3 µg/ml
FHC [14] = experiment: Antiproliferative activity aganist human FHC at 10 ug/ml measured after 72 hrs by MTT assay; format: cell-based; details: at 10 µg/mL
[15] = biological target: Platelet-derived growth factor receptor alpha (Homo sapiens, UniProt P16234); experiment: Inhibition of PDGFR alpha (unknown origin) by mobility shift assay
HT-29 [16] = experiment: Cytotoxicity against human HT-29 cells assessed as reduction in cell viability measured after 36 hrs by MTT assay; format: functional, cell-based; details: dose 0.56-1.67 µg/ml
HT-29 [17] = experiment: Cell cycle arrest in human HT-29 cells assessed as accumulation in G0/G1 phase at 1 ug/ml incubated for 48 hrs by propidium iodide base flow cytometry analysis (reference value: 71.6%); format: functional; details: dose 1 µg/ml
HT-29 [18] = experiment: Cytotoxicity against human HT-29 cells assessed as reduction in cell viability measured at 0.56 to 1.67 microg/ml by IncuCyte live-cell imaging assay; details: dose 0.56-1.67 µg/ml, TDE = time-dependent effect
[19] = biological target: Mast/stem cell growth factor receptor Kit (Homo sapiens, UniProt P10721); experiment: Inhibition of c-Kit (unknown origin) using FAM-labelled peptide and ATP incubated for 10 mins by mobility shift assay
[20] = biological target: Macrophage-stimulating protein receptor (Homo sapiens, UniProt Q04912); experiment: Inhibition of Ron (unknown origin) using FAM-labelled peptide and ATP incubated for 10 mins by mobility shift assay
HT-29 [21] = experiment: Antiproliferative activity against human HT-29 cells assessed as dead cells by measuring green fluorescent cells at 1 to 3 ug/mL by IncuCyte live-cell imaging assay; format: functional, cell-based
In short: (§1)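 HT-29 cells (5×10^3/well) in DMEM with 10% FBS, cultured 24 h at 37 °C, 5% CO2, then treated with graded concentrations of compound; 0.1% DMSO vehicle control. YOYO-1 iodide DNA dye added; green-fluorescent cells counted as dead, imaged every 2 h for 72 h in an IncuCyte system. Three replicates; mean ± SD of three independent experiments.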

HT-29 [22] = experiment: Cell cycle arrest in human HT-29 cells assessed as accumulation in G2/M phase at 3 ug/ml incubated for 48 hrs by propidium iodide base flow cytometry analysis (reference value: 2.4%); format: functional; details: dose 3 µg/ml
FHC [23] = experiment: Cytotoxicity aganist human FHC at 10 ug/ml measured after 72 hrs by IncuCyte live-cell imaging assay
HT-29 [24] = experiment: Antiproliferative activity against human HT-29 cells assessed as dead cells by measuring green fluorescent cells for 48 to 72 hrs by IncuCyte live-cell imaging assay; format: functional, cell-based
In short: as §1

HT-29 [25] = experiment: Cell cycle arrest in human HT-29 cells assessed as accumulation in G2/M phase at 1 ug/ml incubated for 48 hrs by propidium iodide base flow cytometry analysis (reference value: 2.4%); format: functional; details: dose 1 µg/ml
HT-29 [26] = experiment: Antiproliferative activity against human HT-29 cells assessed as dead cells by measuring green fluorescent cells at 5 ug/mL for 72 hrs by IncuCyte live-cell imaging assay; format: functional, cell-based; details: dose 5.0 µg/ml
In short: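 HT-29 cells (5×10^3 per well) in DMEM with 10% FBS at 37 °C, 5% CO2; compound added after 24 h culture. YOYO-1 iodide added, green-fluorescent cells counted as dead; live-cell imaging every 2 h for 72 h; three replicates; mean ± SD of three independent experiments.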

HT-29 [27] = experiment: Cell cycle arrest in human HT-29 cells assessed as accumulation in G0/G1 phase at 0.3 ug/ml incubated for 48 hrs by propidium iodide base flow cytometry analysis (reference value: 71.6%); format: functional; details: dose 0.3 µg/ml
FHC [28] = experiment: Cytotoxicity aganist human FHC at 0.19 ug/ml measured after 72 hrs by IncuCyte live-cell imaging assay

T1 sequence (P08581 whole entry): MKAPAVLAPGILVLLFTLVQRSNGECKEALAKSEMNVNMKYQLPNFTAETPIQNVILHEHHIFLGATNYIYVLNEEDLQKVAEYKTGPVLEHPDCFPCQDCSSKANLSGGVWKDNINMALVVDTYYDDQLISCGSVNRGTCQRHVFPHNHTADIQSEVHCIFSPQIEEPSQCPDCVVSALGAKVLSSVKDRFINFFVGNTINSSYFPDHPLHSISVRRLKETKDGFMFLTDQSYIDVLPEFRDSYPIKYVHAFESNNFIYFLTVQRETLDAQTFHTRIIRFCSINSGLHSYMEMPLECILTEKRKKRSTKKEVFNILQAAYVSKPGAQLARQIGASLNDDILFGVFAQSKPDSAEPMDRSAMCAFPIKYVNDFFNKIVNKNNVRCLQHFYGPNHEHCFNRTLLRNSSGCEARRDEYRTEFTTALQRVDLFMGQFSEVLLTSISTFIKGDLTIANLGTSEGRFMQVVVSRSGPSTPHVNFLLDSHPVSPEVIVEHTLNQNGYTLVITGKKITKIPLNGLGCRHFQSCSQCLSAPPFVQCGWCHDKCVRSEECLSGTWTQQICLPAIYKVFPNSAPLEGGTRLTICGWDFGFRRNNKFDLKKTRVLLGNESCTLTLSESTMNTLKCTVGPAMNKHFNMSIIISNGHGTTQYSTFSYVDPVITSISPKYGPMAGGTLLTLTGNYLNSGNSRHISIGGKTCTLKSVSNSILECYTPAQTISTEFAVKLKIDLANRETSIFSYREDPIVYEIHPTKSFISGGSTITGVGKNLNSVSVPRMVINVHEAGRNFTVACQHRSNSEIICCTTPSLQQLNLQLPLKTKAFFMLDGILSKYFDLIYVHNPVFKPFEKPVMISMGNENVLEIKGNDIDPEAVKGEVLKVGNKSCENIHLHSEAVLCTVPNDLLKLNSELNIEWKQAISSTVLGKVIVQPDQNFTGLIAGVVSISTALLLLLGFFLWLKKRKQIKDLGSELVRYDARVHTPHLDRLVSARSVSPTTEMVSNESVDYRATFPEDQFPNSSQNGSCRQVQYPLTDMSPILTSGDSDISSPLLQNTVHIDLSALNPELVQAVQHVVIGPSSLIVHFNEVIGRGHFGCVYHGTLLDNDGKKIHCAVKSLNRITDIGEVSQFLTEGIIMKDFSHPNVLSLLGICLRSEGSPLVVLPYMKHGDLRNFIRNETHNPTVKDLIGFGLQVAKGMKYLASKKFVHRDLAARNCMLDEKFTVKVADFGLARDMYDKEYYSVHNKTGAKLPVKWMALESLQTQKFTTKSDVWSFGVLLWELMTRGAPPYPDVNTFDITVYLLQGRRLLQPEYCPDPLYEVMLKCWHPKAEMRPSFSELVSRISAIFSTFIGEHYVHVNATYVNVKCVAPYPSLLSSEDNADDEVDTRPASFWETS
Platelet-derived growth factor receptor alpha, sequence (P16234 whole entry): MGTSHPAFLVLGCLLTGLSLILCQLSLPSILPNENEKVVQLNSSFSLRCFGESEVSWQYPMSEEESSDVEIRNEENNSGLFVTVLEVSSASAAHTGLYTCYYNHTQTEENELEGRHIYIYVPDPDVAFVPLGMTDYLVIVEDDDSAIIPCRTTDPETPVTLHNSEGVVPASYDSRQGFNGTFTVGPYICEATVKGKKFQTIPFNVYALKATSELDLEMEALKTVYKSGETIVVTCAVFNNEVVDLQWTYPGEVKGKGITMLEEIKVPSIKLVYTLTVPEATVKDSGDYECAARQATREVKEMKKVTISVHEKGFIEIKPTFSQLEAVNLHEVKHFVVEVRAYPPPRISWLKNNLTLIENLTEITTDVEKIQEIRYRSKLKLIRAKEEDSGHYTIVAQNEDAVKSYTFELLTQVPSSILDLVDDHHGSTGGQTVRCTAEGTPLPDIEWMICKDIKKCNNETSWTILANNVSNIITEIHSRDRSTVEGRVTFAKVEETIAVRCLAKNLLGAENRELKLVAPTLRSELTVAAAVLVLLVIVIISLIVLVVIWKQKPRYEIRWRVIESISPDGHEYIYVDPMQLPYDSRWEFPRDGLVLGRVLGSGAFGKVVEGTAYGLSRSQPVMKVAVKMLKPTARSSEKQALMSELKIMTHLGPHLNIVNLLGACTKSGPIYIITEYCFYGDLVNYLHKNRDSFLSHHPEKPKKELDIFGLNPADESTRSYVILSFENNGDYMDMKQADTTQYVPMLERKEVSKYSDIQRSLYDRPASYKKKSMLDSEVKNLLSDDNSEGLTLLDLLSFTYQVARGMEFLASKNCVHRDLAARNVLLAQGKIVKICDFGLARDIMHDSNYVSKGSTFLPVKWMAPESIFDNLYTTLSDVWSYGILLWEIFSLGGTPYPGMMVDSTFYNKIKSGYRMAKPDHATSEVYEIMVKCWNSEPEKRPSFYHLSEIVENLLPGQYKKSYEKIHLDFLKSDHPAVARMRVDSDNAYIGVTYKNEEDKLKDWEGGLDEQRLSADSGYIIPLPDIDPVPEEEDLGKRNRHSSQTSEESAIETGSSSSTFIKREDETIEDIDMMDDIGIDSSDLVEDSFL
Serine/threonine-protein kinase B-raf, sequence (P15056 whole entry): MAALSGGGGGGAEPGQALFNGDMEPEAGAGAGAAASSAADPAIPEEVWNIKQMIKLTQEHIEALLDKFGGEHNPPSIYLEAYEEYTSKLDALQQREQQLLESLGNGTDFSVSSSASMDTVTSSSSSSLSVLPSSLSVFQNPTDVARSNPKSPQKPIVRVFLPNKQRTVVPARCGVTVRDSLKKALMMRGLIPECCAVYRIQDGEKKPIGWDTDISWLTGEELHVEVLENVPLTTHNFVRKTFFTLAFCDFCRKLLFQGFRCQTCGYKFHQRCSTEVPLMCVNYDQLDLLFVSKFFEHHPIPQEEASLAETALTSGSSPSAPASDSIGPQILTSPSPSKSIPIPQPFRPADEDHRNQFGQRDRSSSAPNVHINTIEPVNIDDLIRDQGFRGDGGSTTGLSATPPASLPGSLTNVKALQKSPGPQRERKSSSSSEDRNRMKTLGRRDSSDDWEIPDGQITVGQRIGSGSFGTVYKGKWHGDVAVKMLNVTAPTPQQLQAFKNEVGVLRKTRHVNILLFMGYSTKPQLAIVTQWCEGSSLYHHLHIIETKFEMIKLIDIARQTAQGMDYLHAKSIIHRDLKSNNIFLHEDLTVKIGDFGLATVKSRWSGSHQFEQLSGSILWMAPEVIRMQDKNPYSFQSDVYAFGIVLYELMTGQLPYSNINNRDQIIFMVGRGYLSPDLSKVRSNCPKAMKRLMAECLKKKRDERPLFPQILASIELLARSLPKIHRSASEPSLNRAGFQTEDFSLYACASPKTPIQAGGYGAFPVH
Proto-oncogene tyrosine-protein kinase Src, sequence (P12931 2-536 limits assumed): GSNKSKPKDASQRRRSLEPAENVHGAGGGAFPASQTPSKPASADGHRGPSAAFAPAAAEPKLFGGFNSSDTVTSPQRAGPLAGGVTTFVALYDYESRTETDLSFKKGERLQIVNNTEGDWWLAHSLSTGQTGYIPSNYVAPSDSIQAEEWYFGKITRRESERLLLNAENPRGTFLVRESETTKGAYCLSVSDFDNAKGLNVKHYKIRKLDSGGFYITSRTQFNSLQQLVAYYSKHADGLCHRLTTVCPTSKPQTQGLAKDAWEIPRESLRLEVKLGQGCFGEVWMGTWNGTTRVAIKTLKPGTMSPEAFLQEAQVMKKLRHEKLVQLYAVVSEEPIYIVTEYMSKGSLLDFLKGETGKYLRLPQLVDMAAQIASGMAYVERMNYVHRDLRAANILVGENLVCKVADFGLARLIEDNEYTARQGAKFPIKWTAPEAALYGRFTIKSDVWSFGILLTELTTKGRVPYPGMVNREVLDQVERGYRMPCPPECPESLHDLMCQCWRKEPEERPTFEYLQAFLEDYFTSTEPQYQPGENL
Mast/stem cell growth factor receptor Kit, sequence (P10721 whole entry): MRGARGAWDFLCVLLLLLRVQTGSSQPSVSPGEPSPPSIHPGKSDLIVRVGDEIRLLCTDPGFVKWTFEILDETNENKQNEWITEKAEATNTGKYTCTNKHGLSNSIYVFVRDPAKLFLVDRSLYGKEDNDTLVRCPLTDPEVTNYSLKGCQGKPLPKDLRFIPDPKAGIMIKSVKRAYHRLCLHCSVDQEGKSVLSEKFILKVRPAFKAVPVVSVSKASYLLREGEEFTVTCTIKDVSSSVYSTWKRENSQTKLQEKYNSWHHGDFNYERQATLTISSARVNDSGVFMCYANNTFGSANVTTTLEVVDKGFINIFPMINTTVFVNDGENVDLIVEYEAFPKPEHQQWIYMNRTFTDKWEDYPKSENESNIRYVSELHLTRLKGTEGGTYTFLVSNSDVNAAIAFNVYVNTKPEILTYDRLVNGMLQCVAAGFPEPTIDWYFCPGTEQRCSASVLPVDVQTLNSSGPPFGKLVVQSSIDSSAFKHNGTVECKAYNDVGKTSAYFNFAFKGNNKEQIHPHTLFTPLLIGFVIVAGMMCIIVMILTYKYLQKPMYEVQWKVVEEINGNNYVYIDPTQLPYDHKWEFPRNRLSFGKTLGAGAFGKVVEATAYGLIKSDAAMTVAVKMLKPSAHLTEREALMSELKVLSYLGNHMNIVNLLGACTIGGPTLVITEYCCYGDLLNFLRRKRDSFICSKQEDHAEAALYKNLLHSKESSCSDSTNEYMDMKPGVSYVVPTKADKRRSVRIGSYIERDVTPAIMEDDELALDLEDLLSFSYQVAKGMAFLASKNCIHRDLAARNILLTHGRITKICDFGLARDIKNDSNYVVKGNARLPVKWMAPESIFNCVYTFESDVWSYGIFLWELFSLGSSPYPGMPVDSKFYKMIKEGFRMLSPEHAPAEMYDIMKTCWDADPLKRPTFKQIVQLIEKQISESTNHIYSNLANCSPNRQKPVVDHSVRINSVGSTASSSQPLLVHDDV

## COc1cc2c(Oc3ccc(NC(=O)NN4C(=O)CSC4c4c(F)cc(F)cc4F)cc3)ccnc2cc1OC1CCN(C(=O)NC(C)C)CC1 (configuration not stated)
HT-29 [1]
  IC50: 0.91 µM

## CCCCNC(=O)N1CCC(Oc2cc3nccc(Oc4ccc(NC(=O)NN5C(=O)CSC5c5ccc(F)cc5)cc4)c3cc2OC)CC1 (configuration not stated)
HT-29 [1]
  IC50: 1.7 µM

## COc1cc2c(Oc3ccc(NC(=O)NN4C(=O)CSC4c4ccccc4F)cc3)ccnc2cc1OC1CCN(C(=O)NC(C)C)CC1 (configuration not stated)
HT-29 [1]
  IC50: 0.41 µM

## COc1cc2c(Oc3ccc(NC(=O)NN4C(=O)CSC4c4ccc(F)cc4F)cc3)ccnc2cc1OC1CCN(C(=O)NC(C)C)CC1 (configuration not stated)
HT-29 [1]
  IC50: 0.95 µM

## COc1cc2c(Sc3ccc(NC(=O)NN4C(=O)CSC4c4c(F)cccc4F)cc3)ccnc2cc1OC1CCN(C(=O)NC(C)C)CC1 (configuration not stated)
HT-29 [1]
  IC50: 0.42 µM

## COc1cc2c(Oc3ccc(NC(=O)NN4C(=O)CSC4c4cccc(F)c4)cc3)ccnc2cc1OC1CCN(C(=O)NC(C)C)CC1 (configuration not stated)
HT-29 [1]
  IC50: 0.67 µM

## COc1cc2c(Oc3cccc(NC(=O)NN4C(=O)CSC4c4c(F)cccc4F)c3)ccnc2cc1OC1CCN(C(=O)NC(C)C)CC1 (configuration not stated)
HT-29 [1]
  IC50: > 10 µM

## COc1cc2c(Sc3ccc(NC(=O)NN4C(=O)CSC4c4c(F)cccc4F)cc3)ccnc2cc1OC1CCCN(C(=O)NC(C)C)C1 (configuration not stated)
HT-29 [1]
  IC50: > 10 µM

## CCNC(=O)N1CCC(Oc2cc3nccc(Oc4ccc(NC(=O)NN5C(=O)CSC5c5ccc(F)cc5)cc4)c3cc2OC)CC1 (configuration not stated)
HT-29 [1]
  IC50: 2.25 µM

## COc1cc2c(Oc3ccc(NC(=O)NN4C(=O)CSC4c4ccccc4)cc3)ccnc2cc1OC1CCN(C(=O)NC(C)C)CC1 (configuration not stated)
HT-29 [1]
  IC50: 1.26 µM

## COc1cc2c(Sc3ccc(NC(=O)NN4C(=O)CSC4c4c(F)cccc4F)cc3)cc(N)nc2cc1OC1CCN(C(=O)NC(C)C)CC1 (configuration not stated)
HT-29 [1]
  IC50: 5.6 µM

## COc1cc2c(Oc3ccc(NC(=O)NN4C(=O)CSC4c4c(F)cccc4F)cc3)ccnc2cc1OC1CCN(C(=O)NC(C)C)CC1 (configuration not stated)
[2]
  IC50: 0.421 µM
HT-29 [3]
  Activity: 3.8%
[4]
  IC50: > 10 µM
[5]
  IC50: 0.382 µM
HT-29 [6]
  Activity: 18.3%
HT-29 [7]
  Activity: 20.3%
[8]
  IC50: 0.382 µM
HT-29 [9]
  Activity: 19.7%
HT-29 [10]
  Activity: Active
[11]
  IC50: 0.632 µM
[12]
  IC50: > 10 µM
HT-29 [13]
  Activity: 71.2%
FHC [14]
  Activity: 26.7%
[15]
  IC50: 0.384 µM
HT-29 [16]
  Activity: Dose-dependent effect
HT-29 [17]
  Activity: 71.5%
HT-29 [1]
  IC50: 0.31 µM
HT-29 [18]
  Activity: Tde
[19]
  IC50: > 10 µM
[20]
  IC50: 0.122 µM
HT-29 [21]; dose 1-3 µg/ml, time 48-72 hrs, TDE = time-dependent effect
  Activity: Tde
HT-29 [22]
  Activity: 4.4%
FHC [23]
  Activity: Toxic
HT-29 [24]; dose 1-3 µg/ml, time 48-72 hrs
  Activity: Dose-dependent effect
HT-29 [25]
  Activity: 4.3%
HT-29 [26]
  Activity: Active
HT-29 [27]
  Activity: 71.3%

## COc1cc2c(Oc3ccc(NC(=O)NN4C(=O)CSC4c4ccc(F)c(F)c4)cc3)ccnc2cc1OC1CCN(C(=O)NC(C)C)CC1 (configuration not stated)
HT-29 [1]
  IC50: 1.06 µM

## CNC(=O)c1cc(Oc2ccc(NC(=O)Nc3ccc(Cl)c(C(F)(F)F)c3)c(F)c2)ccn1 [REGORAFENIB]
FHC [28]
  Activity: Toxic
HT-29 [6]
  Activity: 15.7%
HT-29 [10]
  Activity: inactive
HT-29 [13]
  Activity: 78.5%
FHC [14]
  Activity: 13.5%
HT-29 [16]
  Activity: inactive
HT-29 [1]
  IC50: 2.87 µM
HT-29 [21]
  AC50: Active
HT-29 [22]
  Activity: 2%
FHC [23]
  Activity: Toxic
HT-29 [24]
  Activity: Active
HT-29 [26]
  Activity: Active

## COc1cc2c(Oc3ccc(NC(=O)NN4C(=O)CSC4c4ccc(F)cc4)cc3)ccnc2cc1OC1CCN(C(=O)NC(C)C)CC1 (configuration not stated)
HT-29 [1]
  IC50: 0.86 µM

## COc1cc2c(Oc3ccc(NC(=O)NN4C(=O)CSC4c4ccc(F)cc4)cc3)ccnc2cc1OC1CCN(C(=O)NCc2ccccc2)CC1 (configuration not stated)
HT-29 [1]
  IC50: 6.6 µM

## COc1cc2c(Sc3ccc(NC(=O)NN4C(=O)CSC4c4c(F)cccc4F)cc3)ccnc2cc1OCC1CCN(C(=O)NC(C)C)CC1 (configuration not stated)
HT-29 [1]
  IC50: 0.39 µM

## COc1cc2nccc(Sc3ccc(NC(=O)NN4C(=O)CSC4c4c(F)cccc4F)cc3)c2cc1OCC1CCN(C(=O)NC(C)C)CC1 (configuration not stated)
HT-29 [1]
  IC50: > 10 µM

## COc1cc2c(Oc3ccc(NC(=O)NN4C(=O)CSC4c4ccc(F)cc4)cc3)ccnc2cc1OC1CCN(C(=O)NC2CCCCC2)CC1 (configuration not stated)
HT-29 [1]
  IC50: 3.42 µM

## COc1cc2c(Oc3ccc(NC(=O)NN4C(=O)CSC4c4cccc(F)c4F)cc3)ccnc2cc1OC1CCN(C(=O)NC(C)C)CC1 (configuration not stated)
HT-29 [1]
  IC50: 0.79 µM
